Screening results (PubChem)
TPT1 inh: C. albicans TPT1 enzyme inhibition; recombinant caTPT1, FP RNA substrate dephosphorylation; inhibition, % at 5 µM; 300,000 compounds, 0.81% hits; AID 1962;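 active = inhibition above the mean of all tested compounds plus 3 SD, set per screening campaign, cut at about 24% in these data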
HNF4A DNA FP: change in binding of human HNF4 alpha to DNA | 360,000 compounds, 0.3% hits | P41235 | activity change, % at 10 µM | HNF4a-FITC DNA binding, fluorescence polarization, 1 h; in the data active = activity change above about 30%, passing the limit was not always enough
Rin1 Abl inh: blocks binding of human Rin1 to Abl. AID 588664. 360,000 compounds, 0.4% hits. inhibition, % at 7.35 µM. TR-FRET Rin1/Abl binding, biochemical; in the data active = inhibition above about 5%, passing the limit was not always enough
CSN inh: blocks human CSN-mediated cullin deneddylation; Q92905; Purified CSN, SCF-Nedd8-OG deneddylation, fluorescence polarization; inhibition, % at 12.5 µM; AID 651999; 360,000 compounds, 0.38% hits;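 active = pattern-corrected inhibition above about 35%, with an unprinted fluorescence ratio check between 0.5 and 1.5, limit read from the data, passing the limit was not always enough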
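test system = HEK293T-derived human Csn5 enzyme | amount = 0.24 nM Csn5 enzyme, final concentration | medium = Tris/NaCl/DTT buffer, pH 7.5 | schedule = 90 min reaction at room temperature | signal = FP | evaluation = inhibition of Csn5 cleavage, % | compound dosing = single dose of 12.5 µM compound with 0.25% DMSO | probe or stimulus = 10 nM SCFSkp2-Nedd8OG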
Rpn11 inh: blocks the human proteasome subunit Rpn11; O00487; human 26S proteasome, Ub4-pepOG fluorescence polarization; 20S core pre-blocked with epoxomicin; inhibition, % at 20 µM; 360,000 compounds, 0.59% hits;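 active = inhibition at 20 µM, scaled to each plate's controls, above about 33%, limit read from the data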
Target sequence (O00487 whole entry, looked up): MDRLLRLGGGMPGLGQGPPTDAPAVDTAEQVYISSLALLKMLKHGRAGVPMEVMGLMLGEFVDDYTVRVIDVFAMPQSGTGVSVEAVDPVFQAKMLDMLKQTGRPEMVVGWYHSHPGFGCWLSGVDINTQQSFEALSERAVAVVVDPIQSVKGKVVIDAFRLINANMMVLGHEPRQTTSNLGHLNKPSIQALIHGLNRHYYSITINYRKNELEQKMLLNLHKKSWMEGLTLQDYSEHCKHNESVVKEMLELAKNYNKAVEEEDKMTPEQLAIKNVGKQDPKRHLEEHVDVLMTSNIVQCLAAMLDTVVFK
Neddyl block: inhibitors of human cullin neddylation; 360,000 compounds, 0.58% hits; AID 651699; P61081+Q13564; inhibition, % at 25 µM; TR-FRET cullin neddylation, biochemical; in the data active = inhibition above about 36%
TPT1 inh confirm: TPT1 (C. albicans) inhibition, confirmation. 2,400 compounds, 74% hits. shares compounds with TPT1 inh. recombinant caTPT1, fluorescence polarization, RNase T1 coupled. inhibition, % at 5 µM. AID 2149;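 active = inhibition above the primary screen limit, the mean inhibition of all tested compounds plus 3 SD, cut at about 25% in these data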
RNase T1 counter: blocks Aspergillus oryzae RNase T1, a TPT1 counter-screen; inhibition, % at 5 µM; 2,400 compounds, 83% hits; RNase T1 cleavage, fluorescence polarization, 1536-well; shares compounds with TPT1 inh;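 active = inhibition above the solvent-only control well mean plus 3 SD, limit set per screening run, cut at about 23% in these data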;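 also: inhibitors block cleavage so intact labeled substrate keeps polarization high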
Target sequence (P00651 whole entry, looked up): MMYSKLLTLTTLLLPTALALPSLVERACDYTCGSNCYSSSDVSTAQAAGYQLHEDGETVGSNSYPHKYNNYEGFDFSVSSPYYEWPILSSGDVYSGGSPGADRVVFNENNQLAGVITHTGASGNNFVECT
Of the large screens only hits and unclear results are named; the others gave an inactive call (follow-up assays come after a bar, where shown). Shown are actives, neighbours in structure and some others; about 2.4% of the full set was active somewhere.

CNc1c(NS(=O)(=O)c2ccc(Br)cc2)c(=O)oc2ccccc12	none
CCN(CC)C(=O)c1ccc(/C=C/c2c[nH]c3ccccc23)[n+](C)c1	TPT1 inh 103 (not shown: Rpn11 inh) | TPT1 inh confirm 110 | RNase T1 counter 112
Cc1ccc(C(=O)N/C(=C\c2ccc(-c3ccc([N+](=O)[O-])cc3)o2)C(=O)NC2CCS(=O)(=O)C2)cc1 (configuration not stated)	TPT1 inh 47 (not shown: Rpn11 inh) | TPT1 inh confirm 58 | RNase T1 counter 71
CCOc1ccccc1N1CCN(C(=O)c2cccs2)CC1	none
O=C(NCCS(=O)(=O)N1CCN(c2ccccc2F)CC1)c1ccc2c(c1)OCO2	none
O=C(NN=Cc1c(O)ccc2ccccc12)c1ccncc1	none (not shown: TPT1 inh, Rpn11 inh)
COc1ccccc1CNC(=O)COC(=O)c1cc(C)nc2ccccc12	none (no result: TPT1 inh)
O=c1c2c3c(sc2ncn1Cc1ccc(F)cc1)CCC3	TPT1 inh 27 | TPT1 inh confirm 26 | RNase T1 counter 34
O=C(O)c1ccccc1N/N=C/c1c(Sc2nnnn2-c2ccccc2)nc2ccccn2c1=O	TPT1 inh 68, HNF4A DNA FP 96, CSN inh 97 (not shown: Rpn11 inh) | TPT1 inh confirm inactive | RNase T1 counter 31
CCCC1=[N+](CC(=O)c2ccc(Br)cc2)CCn2cccc21	TPT1 inh 118 (not shown: Rpn11 inh) | TPT1 inh confirm inactive | RNase T1 counter inactive
Cc1ccc(NC(=O)c2ccc3c(=O)n4c(nc3c2)CCC4)cc1S(=O)(=O)N(C)C	none (no result: TPT1 inh)
N#Cc1ccc(C(C(=O)NC2CCCCC2)n2c(=O)c(-c3ccccc3)nc3ccccc32)cc1 (configuration not stated)	none (no result: TPT1 inh, Rin1 Abl inh, Rpn11 inh)
O=S(Cc1ccc(Br)cc1)Cc1nnc(SCc2ccc(Br)cc2)n1-c1ccccc1 (configuration not stated)	none
Cc1ccc(CC(=O)NCCS(=O)c2ccc(C)cc2)cc1 (configuration not stated)	none
COc1ccc2oc(C(=O)OCC(=O)NC(=O)c3ccccc3)c(C)c2c1	none
CCCNC(=O)Cn1c(=O)/c(=C\c2ccc(-c3cccc([N+](=O)[O-])c3)o2)s/c1=C\C(=O)C(C)(C)C	TPT1 inh 50 | TPT1 inh confirm inactive | RNase T1 counter inactive
CN(CC(=O)Nc1ccc(Cl)cc1F)C1CCS(=O)(=O)C1 (configuration not stated)	none (no result: TPT1 inh)
O=C1/C(=C\c2cccs2)Sc2ccc3ccccc3c21	TPT1 inh 80 | TPT1 inh confirm 84 | RNase T1 counter 96
O=C1/C(=C/c2ccccc2O)SC(=S)N1Cc1cccnc1	none
NS(=O)(=O)c1cc2c(cc1Cl)NC(Cc1ccccc1)NS2(=O)=O (configuration not stated)	TPT1 inh 43 | TPT1 inh confirm inactive | RNase T1 counter inactive
N#CCc1nc(C(c2ccccc2)c2ccccc2)no1	TPT1 inh 25 (not shown: Rpn11 inh) | TPT1 inh confirm inactive | RNase T1 counter 28
CCCOc1cc(N(CC)CC)ccc1/C=C(/C#N)c1nc2ccc(C)cc2[nH]1	TPT1 inh 184 (not shown: Rpn11 inh) | TPT1 inh confirm 193 | RNase T1 counter 171
O=C(C[n+]1cccc2ccccc21)c1ccc(NC(=O)c2ccccc2)cc1	TPT1 inh 40 (not shown: Rpn11 inh) | TPT1 inh confirm 28 | RNase T1 counter 41
COc1ccc(C2=NN(c3nc(-c4ccc(CNC(C)=O)cc4)cs3)C(c3ccco3)C2)cc1 (configuration not stated)	TPT1 inh 31 | TPT1 inh confirm inactive | RNase T1 counter inactive
CCCNC(=O)c1cc(C2CCCN(C(=O)c3ccc4ccccc4c3)C2)on1 (configuration not stated)	none (no result: TPT1 inh)
Cc1sc2nc(CSc3nc4ccccc4s3)[nH]c(=O)c2c1C	TPT1 inh 42 (no result: HNF4A DNA FP, Rin1 Abl inh, CSN inh, Rpn11 inh, Neddyl block) | TPT1 inh confirm 52 | RNase T1 counter 64
CCC1C/C(=C/c2ccco2)C(=O)/C(=C/c2ccco2)C1 (configuration not stated)	TPT1 inh 68 (no result: HNF4A DNA FP, Rin1 Abl inh, CSN inh, Rpn11 inh, Neddyl block) | TPT1 inh confirm 75 | RNase T1 counter 80
COc1ccc(/C=C/C=C2\N=C(SC)SC2=O)cc1	TPT1 inh 43 | TPT1 inh confirm 46 | RNase T1 counter 56
CC(=Nc1cccc(O)c1)c1sc2ccccc2c1O	TPT1 inh 66 | TPT1 inh confirm 94 | RNase T1 counter 105
COc1cccc(-c2ccc(SCC(=O)NCCc3ccccc3)nn2)c1	TPT1 inh 54 | TPT1 inh confirm inactive | RNase T1 counter inactive
CCCN(C1CCS(=O)(=O)C1)S(=O)(=O)c1cc(OC)ccc1OC (configuration not stated)	none (no result: TPT1 inh)
O=C(Cc1ccccc1)N/N=C/c1ccc(-c2ccc([N+](=O)[O-])cc2)o1	none
O=C(Cc1ccc2c(c1)OCCO2)Nc1cccc(S(=O)(=O)N2CCOCC2)c1	none (no result: TPT1 inh)
CN1CCN(S(=O)(=O)c2ccc(Sc3nnc(-c4cccs4)n3-c3ccccc3)nc2)CC1	TPT1 inh 34 | TPT1 inh confirm inactive | RNase T1 counter inactive
COc1ccccc1OCC(=O)OCC(=O)NCCN1C(=O)CSC1=O	none
N#Cc1c(C(F)(F)F)cc(-c2ccco2)nc1SCc1ccccn1	TPT1 inh 27 (not shown: Rpn11 inh) | TPT1 inh confirm inactive | RNase T1 counter 23
COc1ccc(C2=Cc3ccc(OC(C)=O)cc3OC2)cc1	none (no result: TPT1 inh)
CN(C)c1ccc(N/C=C/C(=O)c2ccc(F)cc2)cc1	TPT1 inh 36, HNF4A DNA FP 44, Rpn11 inh 46 | TPT1 inh confirm 49 | RNase T1 counter 59
O=C(Nc1ccccc1C(=O)O)c1cccc(NC(=O)c2ccccc2Br)c1	none
COc1ccc(-c2cc(C(F)(F)F)n3ncc(C(=O)NCc4ccco4)c3n2)cc1	none (not shown: Neddyl block)
O=C(N/N=C\c1c(O)ccc2ccccc12)c1cncc(Br)c1	TPT1 inh 136 (not shown: Rpn11 inh) | TPT1 inh confirm 151 | RNase T1 counter 138
CN(C)c1ccc(/C=C/C(=O)c2cccc(Br)c2)cc1	TPT1 inh 99 (not shown: Rpn11 inh) | TPT1 inh confirm 97 | RNase T1 counter 94
CCOc1cc(N(CC)CC)ccc1/C=C(/C#N)c1nc2ccccc2[nH]1	TPT1 inh active (not shown: Rpn11 inh) | TPT1 inh confirm 183 | RNase T1 counter 166
O=C(CSC1=NNC(c2ccccn2)S1)Nc1ccc(C(F)(F)F)cc1 (configuration not stated)	none
COc1ccc(NC(=O)Cn2c(=O)cnc3ccccc32)cc1S(=O)(=O)N1CCCCC1	none
Cc1cc(C(=O)N2CCN(c3ncccc3C#N)CC2)no1	none
CC1=C(CC(=O)O)c2cc(F)ccc2/C1=C\c1ccc(S(C)=O)cc1 (configuration not stated)	none
CC(/C=N/n1c(-c2n[nH]c3c2CCC3)n[nH]c1=S)=C\c1ccco1	TPT1 inh 33 | TPT1 inh confirm inactive | RNase T1 counter inactive
c1ccc(-c2ccccc2OCCCN2CCCCCC2)cc1	none
